Rows were chosen to be rich in hits. Some 3.5% of all compounds tested hit in one or more screens of this group.
RGS4 act = potentiators or activators of RGS4. HEK293 M3R/inducible RGS4, carbachol calcium flux Fluo4; stronger effect = lower value. B-score at 10 µM. hit rate 0.92% among 310,000. AID 463111;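 active means B-score of the integrated calcium signal more than 4 SD below the library mean, with starting fluorescence not abnormally high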;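 further: negative B-score means reduced calcium response which marks RGS4 activation or potentiation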
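System: HEK293 FlpIn-TREx cells, stable M3R, doxycycline-inducible RGS4. Timing: overnight RGS4 induction, 30 min dye load 37 °C, 20 min compound RT. Also added: carbachol, ECmax concentration. Measured by: Fluo4 fluorescence kinetic imaging of calcium. Evaluation: integrated calcium ratio converted to B score.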
MrgX1 ag = activates human MrgX1 receptor signaling | MrgX1-HEK293 cells, Fluo-4 calcium fluorescence, agonist mode; stronger effect = higher value | Q96LB2 | hit rate 0.44% among 310,000 | B-score at 10 µM;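 active means calcium response B-score plate-corrected fluorescence ratio at least 3 library SD, with starting fluorescence B-score inside 5 SD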
Target sequence (Q96LB2 whole entry, looked up): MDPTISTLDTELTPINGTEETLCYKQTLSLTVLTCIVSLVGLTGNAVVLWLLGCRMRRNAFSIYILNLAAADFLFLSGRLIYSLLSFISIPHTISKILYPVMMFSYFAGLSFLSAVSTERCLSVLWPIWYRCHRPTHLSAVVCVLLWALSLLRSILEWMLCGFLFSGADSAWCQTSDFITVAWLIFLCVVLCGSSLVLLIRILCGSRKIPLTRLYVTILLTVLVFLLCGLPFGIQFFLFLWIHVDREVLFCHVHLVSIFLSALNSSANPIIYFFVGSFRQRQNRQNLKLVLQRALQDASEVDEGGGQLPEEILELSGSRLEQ
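Material – MrgX1-expressing HEK293 cells · Input – 15,000 cells seeded per well · Dosing – compound as first of three additions · Times – overnight seeding, then 1 h dark dye loading · Measured by – kinetic Fluo-4 NW fluorescence of intracellular calcium · Read-out – B-scored fluorescence response ratio · Benchmarks – positive and negative control wells on each plate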
MrgX1 PAM = human MrgX1 positive allosteric modulation, primary screen; hit rate 0.63% among 310,000; B-score at 10 µM; MrgX1-HEK293, Fluo-4 calcium flux, FDSS; stronger effect = higher value;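 active means plate-corrected calcium response at least 3 library SD above typical, normal starting fluorescence, not activating the receptor alone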;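 further: compound read alongside a low EC10 to EC30 dose of BAM8-22 agonist; peak minus trough fluorescence over baseline measured at the second addition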
RGS4 block = inhibitors of human RGS4. P49798. HEK293 M3R/RGS4 inducible, Fluo-4 calcium flux; stronger effect = higher value; triggered by carbachol at its EC20. B-score at 10 µM. hit rate 0.45% among 310,000;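 active means B-score, a plate-corrected calcium signal, over three deviations above library mean, with baseline fluorescence within five deviations of library mean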;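 further: RGS4 expression induced by doxycycline in cells with stable M3 receptor; B-score is computed from the integrated fluorescence ratio over baseline after carbachol; higher B-score means a larger calcium signal and so more RGS4 inhibition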
Target sequence (P49798 whole entry, looked up): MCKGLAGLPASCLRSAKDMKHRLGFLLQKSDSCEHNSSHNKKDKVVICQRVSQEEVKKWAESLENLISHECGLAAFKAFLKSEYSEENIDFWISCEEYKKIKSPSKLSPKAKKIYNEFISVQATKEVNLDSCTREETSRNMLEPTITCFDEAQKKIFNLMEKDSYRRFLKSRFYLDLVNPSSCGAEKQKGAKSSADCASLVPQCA
MrgX1 antagonist = antagonists of human MrgX1 receptor; MRGX1-HEK293 calcium flux, Fluo-4, BAM8-22 antagonism; stronger effect = lower value; B-score at 10 µM; hit rate 1.3% among 310,000; AID 588676;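 active means calcium-response B-score plate-corrected more than 3 library SD below zero, starting fluorescence within 5 deviations, no agonist response on first addition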;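 further: peak minus trough fluorescence over baseline after final BAM8-22 challenge near maximal dose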
MrgX1 ant reconf = confirmation of human MrgX1 receptor antagonists. shares compounds with MrgX1 antagonist. MrgX1-HEK293, BAM8-22 calcium flux, Fluo-4; stronger effect = lower value. remaining BAM8-22 calcium response % of control (stronger effect = lower value), % at 10 µM. hit rate 19% among 2,300. AID 602420;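 active means remaining agonist calcium response no higher than 100% minus 3 SD of agonist-only control wells, with starting fluorescence near control levels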;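 further: agonist BAM8-22 given at a near maximal EC90 to ECmax level; peak minus minimum fluorescence divided by baseline after agonist addition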
HEK293 Ca flux = activity in parental HEK293 cells lacking MrgX1; AID 624111; Fluo-4 calcium fluorescence, FDSS; shares compounds with MrgX1 antagonist; fluorescence ratio F(max-min)/F0 at 10 µM; hit rate 2% among 4,000;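 active means duplicate-averaged calcium fluorescence ratio at least three times the standard deviation of buffer wells, a nonspecific response in parental cells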
HEK293 Ca counter = activity in parental HEK293 cells without MrgX1. shares compounds with MrgX1 antagonist. parental HEK293 calcium flux, Fluo-4 fluorescence ratio; stronger effect = higher value. fluorescence ratio F(max-min)/F0 at 10 µM. hit rate 0.4% among 4,000;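 active means calcium fluorescence ratio, averaged over duplicates, at least 3 SD of the buffer-well ratio, meaning a nonspecific response in receptor-free cells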;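 further: untransfected parental HEK293 lacking MrgX1 used as counterscreen for MrgX1 allosteric activators; fluorescence change taken during the second addition on a kinetic imager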
HEK293 Ca cntr2 = counter-screen for MrgX1 activators: effect in parental HEK293 cells | fluorescence ratio F(max-min)/F0 at 10 µM | hit rate 8.7% among 4,000 | Fluo-4 calcium fluorescence (FDSS); stronger effect = higher value | shares compounds with MrgX1 antagonist;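 active means calcium fluorescence ratio at least three times the spread of buffer wells, meaning a non-specific response in parental cells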
An asterisk follows results filed as active; i = inactive; . = no result given.

SMILES	RGS4 act	MrgX1 ag	MrgX1 PAM	RGS4 block	MrgX1 antagonist	MrgX1 ant reconf	HEK293 Ca flux	HEK293 Ca counter	HEK293 Ca cntr2
CCSc1nsc(NC(=O)Nc2ccc(F)cc2F)n1	i	i	i	i	i	.	.	.	.
Cc1cc(C(=O)COc2ccccc2C(N)=O)c(C)n1CC1CCCO1 (centres undefined)	i	i	i	i	-4.7*	71%*	i	i	i
CCOC(=O)CSc1nc2ccccc2c(=O)n1CC	i	i	i	i	i	.	.	.	.
Cc1cc(C)cc(NC(=O)COC(=O)CCCNC(=O)c2ccc(Cl)cc2)c1	i	i	i	i	-9.7*	77%*	i	i	i
COC(=O)c1ccc(NC(=O)CN2CCN(c3ccccc3)CC2)cc1	i	i	i	i	-6.7*	i	i	i	i
CC1CCCN(C(=O)c2cn(-c3ccccc3)nc2-c2cccnc2)C1 (centres undefined)	i	i	i	i	-6.8*	i	i	i	i
CCOc1c(OC)cccc1C1CC(=O)Nc2cc3c(cc21)OCCO3 (centres undefined)	i	i	i	i	-4.9*	i	i	i	i
CCOC(=O)c1c(C)[nH]c(C)c1S(=O)(=O)NCc1ccccc1C	i	i	i	i	i	.	.	.	.
CC(C)(CO)NCC(O)COc1ccc2c(c1)CCC2 (centres undefined)	i	i	i	i	i	.	.	.	.
CCCn1nnnc1SCC(=O)NCc1ccc(OC)cc1	i	i	i	i	-6.8*	i	i	i	i
N#CCSc1ncnc2ccccc12	i	i	i	i	i	.	.	.	.
Cc1cc(C)cc(NC(=O)Nc2ccc3c(c2)N(C)C(=O)CS3)c1	i	i	i	i	i	.	.	.	.
CC(=O)Nc1n[nH]c(-c2ccc(C)cc2)c1C	i	i	i	i	-5.4*	i	i	i	i
Cc1ccc(NC(=O)CCc2c[nH]c3ccccc23)nc1	i	i	i	i	i	.	.	.	.
C/C(=C\C(=O)C(F)(F)F)Nc1cc(C)cc(C)c1	i	i	i	i	i	.	.	.	.
COc1ccc(NC(=O)CN(C)C(=O)CSc2ccc3c(c2)OCCO3)cc1	i	i	i	i	-5.2*	i	i	i	i
CN(C)S(=O)(=O)c1cccc(NC(=O)Cc2ccc(-c3ccccc3)cc2)c1	i	i	i	i	i	.	.	.	.
CC(C)(C)c1csc(NC(=O)c2ccncc2)n1	i	i	i	i	-7*	i	i	i	i
CCN(CC)CCNC(=O)c1ccc(NC(C)=O)cc1	i	i	i	i	i	.	.	.	.
COc1ccc(NC(=O)CSc2ccccc2)c(OC)c1	i	i	i	i	-9.1*	i	i	i	i
O=C(O)CCC(=O)NCC1OCCc2ccccc21 (centres undefined)	i	i	i	i	-8.6*	i	i	i	i
Cn1c(SCc2ccc(C#N)cc2)nnc1-c1cccc(Cl)c1	i	i	i	i	-4.7*	i	i	i	i
CC(=O)N1CCSc2ccc(S(=O)(=O)NCCc3ccc(Cl)cc3)cc21	i	i	i	i	-5*	i	i	i	i
Cc1nn(C)c(C(=O)N/N=C/c2ccc(-c3ccccc3)cc2)c1Cl	i	i	i	i	-10*	i	i	i	i
Cc1ccc(NC(=O)CCNS(=O)(=O)c2cc(Br)cnc2N)c(Cl)c1	i	i	i	i	-5.5*	i	i	i	i
SMILES	RGS4 act	MrgX1 ag	MrgX1 PAM	RGS4 block	MrgX1 antagonist	MrgX1 ant reconf	HEK293 Ca flux	HEK293 Ca counter	HEK293 Ca cntr2
O=C(Cn1cnc2c(oc3ccccc32)c1=O)c1ccccc1	i	i	i	i	-8.2*	i	i	i	i
O=C(Nc1cccnc1)c1cccc(S(=O)(=O)N2CCCCC2)c1	i	i	i	i	-6.4*	i	i	i	i
CN(C)CCCn1c2c(c(SCC(=O)Nc3ccc4c(c3)OCCO4)nc1=O)CCC2	i	i	i	i	i	.	.	.	.
Cc1cc(C(=O)NC(C)c2ccc3c(c2)OCO3)cs1 (centres undefined)	i	i	i	i	-4.6*	i	i	i	i
Cc1c2cnn(CC(=O)N3CCN(c4ncccn4)CC3)c(=O)c2c(C)n1Cc1ccc(F)cc1	i	i	i	i	i	.	.	.	.
O=C(Nc1ccc(Cl)cc1F)c1cccc2ccccc12	i	i	i	i	i	.	.	.	.
CN(C)S(=O)(=O)Nc1cc(Cl)cc(Cl)c1	i	i	i	i	i	.	.	.	.
COc1ccc(/C=N\NC(=O)c2ccccc2)cc1COc1ccccc1	i	i	i	i	i	.	.	.	.
CC1C(=O)NN=C1C(=O)N/N=C/c1cccs1 (centres undefined)	i	i	i	i	-11*	i	i	i	i
Cn1nc(CC(=O)NC2CCCCCCCCCCC2)c2ccccc2c1=O	i	i	i	i	i	.	.	.	.
COCCCNS(=O)(=O)c1cc2c3c(c1)C(C)C(=O)N3CCC2 (centres undefined)	i	i	i	i	i	.	.	.	.
CCOC(=O)c1cnc2c(-c3ccccc3)cnn2c1C	i	i	i	i	-5*	i	i	i	i
COc1ccccc1NC(=O)c1oc2ccccc2c1NC(=O)c1ccco1	i	i	i	i	-5.2*	77%*	i	i	i
O=C(COC(=O)c1ccc(O)cc1)Nc1cccc(S(=O)(=O)N2CCCCC2)c1	i	i	i	i	i	.	.	.	.
CCOc1ccc(S(=O)(=O)N2CCN(C(=O)CCOc3ccccc3C)CC2)cc1	i	i	i	i	i	.	.	.	.
CCOc1ccc(CCNC(=O)COC(=O)c2cc([N+](=O)[O-])ccc2N2CCOCC2)cc1OCC	i	i	i	i	i	.	.	.	.

Bioassay records from PubChem.
